Rows were chosen to be rich in hits. Some 1% of all compounds tested hit in one or more screens of this group.
pCIP destab: p/CIP-EGFP fusion destabilizers, primary screen, fluorescence, F442A cells; Q05BA5; AID 1984, 2009; 290,000 compounds, 0.01% hits; 16 h; decrease of EGFP signal, % at 10 µM;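 active = EGFP signal decrease of at least 30% at 10 µM or well 3 SD below plate mean, unless failing retest; inactive = the rest, including hits failing retest or dose response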
Target sequence (Q05BA5 1-1403): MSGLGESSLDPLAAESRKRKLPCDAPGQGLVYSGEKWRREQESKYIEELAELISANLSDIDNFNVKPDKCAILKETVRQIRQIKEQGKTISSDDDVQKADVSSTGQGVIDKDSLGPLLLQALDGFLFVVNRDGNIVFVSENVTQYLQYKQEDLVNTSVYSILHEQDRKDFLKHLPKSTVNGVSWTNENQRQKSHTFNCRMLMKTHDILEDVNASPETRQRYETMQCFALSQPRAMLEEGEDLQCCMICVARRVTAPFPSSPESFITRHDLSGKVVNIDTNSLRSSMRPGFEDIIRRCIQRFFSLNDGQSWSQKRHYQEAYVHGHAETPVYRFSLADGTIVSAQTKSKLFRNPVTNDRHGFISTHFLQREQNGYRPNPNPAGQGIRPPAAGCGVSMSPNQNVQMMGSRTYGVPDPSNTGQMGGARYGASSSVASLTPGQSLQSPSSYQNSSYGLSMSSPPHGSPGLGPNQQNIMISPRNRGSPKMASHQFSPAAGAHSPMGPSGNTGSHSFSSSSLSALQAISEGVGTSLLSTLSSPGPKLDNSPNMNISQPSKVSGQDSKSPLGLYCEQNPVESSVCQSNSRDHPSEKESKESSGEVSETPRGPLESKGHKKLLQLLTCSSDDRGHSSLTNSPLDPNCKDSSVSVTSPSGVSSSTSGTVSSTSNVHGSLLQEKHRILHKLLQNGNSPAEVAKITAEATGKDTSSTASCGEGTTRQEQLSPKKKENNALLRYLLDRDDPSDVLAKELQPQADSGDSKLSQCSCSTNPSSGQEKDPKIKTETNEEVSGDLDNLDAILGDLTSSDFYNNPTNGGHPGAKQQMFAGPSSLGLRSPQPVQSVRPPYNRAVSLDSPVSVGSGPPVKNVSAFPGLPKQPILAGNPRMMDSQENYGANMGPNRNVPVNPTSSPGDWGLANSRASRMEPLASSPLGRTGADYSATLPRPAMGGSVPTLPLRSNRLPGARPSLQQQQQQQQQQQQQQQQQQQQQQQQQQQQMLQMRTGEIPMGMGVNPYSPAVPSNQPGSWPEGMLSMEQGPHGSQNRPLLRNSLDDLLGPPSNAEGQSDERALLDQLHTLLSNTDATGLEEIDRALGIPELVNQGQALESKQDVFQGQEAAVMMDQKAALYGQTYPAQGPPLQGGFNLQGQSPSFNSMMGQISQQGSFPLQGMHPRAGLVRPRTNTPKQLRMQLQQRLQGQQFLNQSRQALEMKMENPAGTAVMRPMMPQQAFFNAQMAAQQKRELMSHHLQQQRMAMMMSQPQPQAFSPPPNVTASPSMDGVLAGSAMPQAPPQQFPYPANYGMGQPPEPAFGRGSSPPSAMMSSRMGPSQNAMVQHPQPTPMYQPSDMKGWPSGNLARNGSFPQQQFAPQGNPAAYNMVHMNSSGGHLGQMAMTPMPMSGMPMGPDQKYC
Lipid droplet: inhibitors of hepatocyte lipid droplet formation, primary screen, imaging, high-throughput imaging, BODIPY stain; AML12 mouse hepatocytes, oleate lipid droplets; inhibition, % at 6.5 µM; 240,000 compounds, 0.4% hits; AID 1656, 2009;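 active = lipid droplet intensity inhibited by at least 50%, with more than 500 cells counted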
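Assay system: AML12 mouse liver cells | Compound: 6.5 µM single-point dosing | Schedule: Overnight exposure | Technique: Fluorescence imaging, 20x objective, two fields per well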
Arrestin-AP2 inh: inhibitors of beta-arrestin/AP2 binding, primary screen, biochemical, GPCR trafficking, flow cytometry | beta-arrestin 1 C-terminal peptide binding to AP2 beta2-adaptin appendage (human) | FITC-arrestin peptide / GST-AP2 beads; AP2 beta2 appendage carries R879A mutation | inhibition, % at 10 µM | 340,000 compounds, 0.31% hits | AID 504490, 2011;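 active = inhibition above a set limit, near 3 SD of compounds lacking own fluorescence, cut at about 54% in these data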;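 also: plate controls were DMSO wells for no effect and 5 µM unlabelled arrestin peptide for full effect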
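Test system: GST-tagged AP2 beta2-adaptin appendage (R879A) on 4 µm glutathione beads; also added: fluorescein-tagged arrestin peptide at 50 nM final; timing: 12 min plus 1 h, RT; signal: flow cytometry, FL1 (488/535 nm); read-out: percent drop in bead-associated FITC signal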
Fh CTSL1 inh: Fasciola hepatica cathepsin L1 inhibitors, primary screen, counter-screen for PFM18AAP inhibitor project, biochemical, QFRET, fluorogenic peptide substrate. recombinant F. hepatica cathepsin L1, Z-Leu-Arg-MCA fluorescence. inhibition, % at 5.96 µM. 300,000 compounds, 0.49% hits;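 active = inhibition above the mean of all tested compounds plus 3 SD, set per screening campaign, cut at about 17% in these data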;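 also: 0% = plate median of test compound wells and 100% = 1 µM Z-Phe-Ala-diazomethylketone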
Active calls of the source: *; . = no result shown.

SMILES	pCIP destab	Lipid droplet	Arrestin-AP2 inh	Fh CTSL1 inh
COc1cc(OC)cc(N(C(=O)c2ccco2)C(C(=O)NC2CCCC2)c2ccc(N(C)C)cc2)c1 (stereo not drawn)	-14	.	3	-1
C=CCN(CC=C)C(=O)C1CCC(C(=O)N(CC=C)CC=C)CC1 (stereo not drawn)	0	9	-9	-1
CCN(CC)S(=O)(=O)c1ccc2nnn(OCC(=O)Nc3cccc(C#N)c3)c2c1	-6	-9	1	81*
CCN(CC)C(=O)c1cccc2nc3ccccc3nc12	-1	-7	31	-4
CCn1c2ccccc2c2cc(/C=N/NC(=O)c3ccc(O)cc3)ccc21	-9	13	1	6
CN(C)C(=O)c1ccc(-n2cnc3ccccc3c2=O)cc1	-2	5	19	6
COc1ccc(CC(=O)OCC(=O)Nc2ccc(Cl)cn2)cc1	-4	8	-4	1
NC(=S)N/N=C\c1c(OCc2ccccc2Cl)ccc2ccccc12	3	-15	14	30*
Cc1ccc(NC(=S)NC2CCCC2)cc1C	-13	1	4	-1
CC(=O)c1nn(-c2ccccc2)cc1C(=O)c1ccc(C)cc1	.	.	1	5
CCCN(Cc1cc2ccccc2[nH]c1=O)C(=O)c1cccc([N+](=O)[O-])c1	-4	24	10	-3
CC1Cc2ccccc2N1C(=O)c1cnc2n(c1=O)CCS2 (stereo not drawn)	-8	.	2	66*
CC(C)C(NC(=O)c1ccco1)C(=O)NCC(c1ccco1)N1CCCCC1 (stereo not drawn)	-7	-7	-4	79*
CNC(=O)C1(C(F)(F)F)C/C(=C\CCO)CCCO1 (stereo not drawn)	1	.	4	18*
CC1CC(C)CN(S(=O)(=O)c2ccc(NC(=S)NC(=O)c3ccccc3)cc2)C1 (stereo not drawn)	-24	2	4	19*
CC(C)(C)c1ccc(S(=O)(=O)Nc2ccc(Cc3ccncc3)cc2)cc1	2	67*	28	4
COc1cc(O)c2c(=O)c3c(O)ccc(O)c3oc2c1	.	.	14	.
O=C(NCCc1ccc(Cl)cc1)C1CC(=O)N(CCc2ccccc2)C1 (stereo not drawn)	-5	-4	8	-1
CCOC(=O)c1oc2ccccc2c1NC(=O)CCl	-1	6	-1	33*
COc1ccc(OCC(=O)O/N=C(\N)Cc2ccc(Cl)cc2)cc1	1	.	9	30*
CCN(CC)S(=O)(=O)c1cc(OC)ccc1N=Nc1ccc(O)c2ncccc12	-7	-2	-7	.
CC(=O)Nc1ccc(C(=O)/C=C/c2ccco2)cc1	5	5	5	22*
NC(=O)NNC(=S)Nc1cccc2ccccc12	3	-2	-17	91*
CCc1c(OC(C)=O)c2ccccc2n(C)c1=O	-6	22	9	-3
COC(=O)c1cccc2c1NC(=O)C2=O	1	-8	23	17*
SMILES	pCIP destab	Lipid droplet	Arrestin-AP2 inh	Fh CTSL1 inh
O=C(CN1CCN(c2cccc(Cl)c2)CC1)NCc1ccccc1	-4	-2	2	24*
CCc1ccccc1NC(=O)CSc1nnc([C@H](CCSC)NC(=O)OC(C)(C)C)o1	-8	6	16	54*
CSc1ccc(S(=O)(=O)N2CCC(C(=O)N3CCc4ccccc4C3)CC2)cc1	-14	-2	-9	19*
CCOC(=O)N1[C@@H]2C=C(C)[C@@H]2[C@@H]2[C@@H](C)C(=O)N21	4	20	-3	18*
COc1cccc(C(=O)NNC2OC(CO)C(O)C2O)c1 (stereo not drawn)	8	8	32	19*
CCOC(=O)CC(NC(C)=O)c1ccc([N+](=O)[O-])cc1 (stereo not drawn)	2	-2	-2	-5
Cc1cc2oc(=O)cc(C)c2cc1NC(=O)CCl	-3	2	-6	79*
Cc1ccsc1C(=O)N/N=C/C=C/c1ccccc1[N+](=O)[O-]	-5	3	-3	6
OCCN(Cc1ccccc1)Cc1ccc(F)c(F)c1	-4	8	-18	0
CCOC(=O)N1CCN(C(=O)Nc2ccc3nccnc3c2)CC1	-12	1	31	0
COc1ccccc1/C=C/C=N/NC(=O)CCC1C(=O)NN=C1C (stereo not drawn)	-4	14	3	5

High-throughput results as filed in PubChem BioAssay.
